Test results published in ChEMBL document CHEMBL5661985, “In silico design of novel probes for the atypical opioid receptor MRGPRX2” (Nat Chem Biol, 2017).
The source made the active and inactive calls. No cut-off for these calls is given here. Where a SMILES comes first, the peptide text is derived from it.

Legend:
[1] = molecular target: T1, Mas-related G-protein coupled receptor member X2 (Homo sapiens, UniProt Q96LB1); test: Agonist activity at N-terminal Flag-tagged human MRGPRX2 receptor expressed in tetracycline-induced FLP-IN/T-REX 293 cells assessed as increase in intracellular calcium release by FLIPR assay; format: functional, cell-based; conditions: read-out: pEC50 (converted)
T1 sequence (Q96LB1 whole entry): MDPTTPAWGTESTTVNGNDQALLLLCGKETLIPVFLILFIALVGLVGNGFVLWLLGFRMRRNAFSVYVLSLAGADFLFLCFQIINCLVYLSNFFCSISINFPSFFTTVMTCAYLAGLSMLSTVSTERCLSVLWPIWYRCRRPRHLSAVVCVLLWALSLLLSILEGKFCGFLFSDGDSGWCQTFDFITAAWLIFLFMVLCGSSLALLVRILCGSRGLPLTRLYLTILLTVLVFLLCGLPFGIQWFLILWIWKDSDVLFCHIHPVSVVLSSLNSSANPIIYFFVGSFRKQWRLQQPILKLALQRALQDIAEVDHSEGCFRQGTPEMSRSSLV

[2] = molecular target: T1, Mas-related G-protein coupled receptor member X2; test: Agonist activity at MRGPRX2 (unknown origin) expressed in HTLA cells assessed as induction of beta-arrestin 2 recruitment incubated for 18 to 24 hrs by PRESTO-Tango assay; format: functional, cell-based; conditions: read-out: pEC50 (converted)
[3] = molecular target: T2, Mas-related G-protein coupled receptor member X2 (Homo sapiens) (UniProt Q96LB1); test: Agonist activity at N-terminal Flag-tagged human MRGPRX2 receptor expressed in FLP-IN/T-REX 293 cells assessed as increase in intracellular calcium release by FLIPR assay; format: functional, cell-based; conditions: filed as agonist
T2 sequence (whole entry): T1 sequence (Q96LB1 whole entry)
Method in brief: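 FLIPR calcium: FLP-IN/T-REX HEK-293-T stable line with N-terminal FLAG codon-optimized receptor, induced 24 h with 1 μg/mL tetracycline in 1% dialyzed FBS (uninduced cells as control); FLIPR calcium dye plus 2.5 mM probenecid 1 h 37°C; 10 s baseline, then drug in HBSS/20 mM HEPES/probenecid pH 7.4, 16-point curve 10 μM to 0.003 nM; fluorescence 120 s; fold over basal, n=3 triplicate.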

[4] = system: Flp-In-T-REx-293; test: Agonist activity at rodent MRGPRB2 receptor expressed in tetracycline-induced FLP-IN/T-REX 293 cells assessed as increase in intracellular calcium release at 0.003 to 100000 nM by FLIPR assay; format: cell-based; conditions: Rodentia, filed as agonist, dose 0.003-100000 nM
[5] = system: HTLA; test: Agonist activity at […] expressed in HTLA cells assessed as induction of beta-arrestin 2 recruitment incubated for 18 to 24 hrs by PRESTO-Tango assay; format: cell-based; conditions: Rodentia, filed as agonist, time 18-24 hrs
Method in brief: (§1)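 β-arrestin2 recruitment by PRESTO-Tango: HTLA cells transiently transfected (calcium phosphate) with codon-optimized MRGPRX2-Tango (WT or point mutant) or MRGPRB2-Tango, plated next day 20,000 cells/well on poly-L-lysine; drug in HBSS/20 mM HEPES/0.3% BSA pH 7.4 for 18–24 h; Bright-Glo luminescence (RLU); curves n=3 in triplicate, mutants n=4 in triplicate.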

[6] = molecular target: T2, Mas-related G-protein coupled receptor member X2 (Homo sapiens); test: Agonist activity at MRGPRX2 receptor in human LAD2 cells assessed as increase in intracellular calcium release by FLIPR assay; format: functional, cell-based; conditions: filed as agonist
Method in brief: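 LAD2 human mast cells seeded 50,000/well in Tyrode's buffer with calcium dye, 1 h before drug; 10 s baseline, drug added, fluorescence followed 120 s; expressed as fold calcium release over baseline; n=3 in triplicate.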

[7] = molecular target: T2, Mas-related G-protein coupled receptor member X2 (Homo sapiens); test: Agonist activity at MRGPRX2 receptor in human LAD2 cells transfected with MRGPRX2 siRNA assessed as increase in degranulation incubated for 30 mins by beta-hexosaminidase assay; format: functional, cell-based
Method in brief: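 LAD2 cells (1.2 million/well) transfected with 25 nM MRGPRX2 siRNA pool or non-targeting pool, 72 h; 200,000 cells taken for β-hexosaminidase assay with EC80 concentration of agonist, 30 min 37°C; knockdown checked by qRT-PCR on 1 million cells; fold change % degranulation versus DMSO; two-way ANOVA with Sidak test.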

[8] = molecular target: T2, Mas-related G-protein coupled receptor member X2 (Homo sapiens); test: Agonist activity at MRGPRX2 (unknown origin) expressed in HTLA cells assessed as induction of beta-arrestin 2 recruitment at 10 uM incubated for 18 to 24 hrs by PRESTO-Tango assay; format: functional, cell-based; conditions: filed as agonist, time 18-24 hrs; method in brief: as §1

CC[C@H](C)[C@H](N)C(=O)N[C@@H](CC(N)=O)C(=O)N[C@@H](CC(C)C)C(=O)N[C@@H](CCCCN)C(=O)N[C@@H](C)C(=O)N[C@@H](CC(C)C)C(=O)N[C@@H](C)C(=O)N[C@@H](C)C(=O)N[C@@H](CC(C)C)C(=O)N[C@@H](C)C(=O)N[C@@H](CCCCN)C(=O)N[C@@H](CCCCN)C(=O)N[C@H](C(=O)N[C@@H](CC(C)C)C(N)=O)[C@@H](C)CC
EC50 [1]: 11.7 µM
EC50 [2]: > 31.6 µM
Activity [3]: Active

COC1=CC2CN(C)CCC2C=C1 (stereo unspecified)
EC50 [1]: 1.62 µM

C[C@@H](O)[C@@H]1NC(=O)[C@H](CCCCN)NC(=O)[C@H](Cc2c[nH]c3ccccc23)NC(=O)[C@H](Cc2ccccc2)NC(=O)[C@H](Cc2ccccc2)NC(=O)[C@H](CC(N)=O)NC(=O)[C@H](CCCCN)NC(=O)[C@@H](NC(=O)[C@@H]2CCCN2)CSSC[C@@H](C(=O)N[C@@H](CCCCN)C(=O)O)NC(=O)[C@H](CO)NC(=O)[C@H](CO)NC(=O)[C@H](Cc2ccccc2)NC1=O (HELM PEPTIDE1{P.C.K.N.F.F.W.K.T.F.S.S.C.K}$PEPTIDE1,PEPTIDE1,2:R3-13:R3$$$V2.0)
Activity [4]: Active
EC50 [1]: 0.417 µM
EC50 [2]: 0.145 µM
Activity [5]: Active

CN(C)C1CCN(c2cc(-c3ccccc3)nc3ccnn23)C1 (racemic)
Activity [6]: Active
Activity [7]: inactive
Activity [8]: Active
